# An excerpt weighted towards active compounds, which were near 3.8% of everything screened.
# KCNQ1 inh – human KCNQ1 channel inhibition. 310,000 tested, 1.3% active. CHO-K1 KCNQ1, FluxOR thallium flux fluorescence; stronger effect = higher value. B-score at 10 µM. P51787;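 active = compounds whose thallium flux B-score, printed positive for inhibition, exceeds three library SD while starting fluorescence stays within three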;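 also: channel opened by potassium depolarization with thallium stimulus after 20 min compound exposure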
# hERG rescue – hERG (human) protection from proarrhythmic block. 310,000 tested, 0.51% active. activation (rescue from dofetilide block), less the hit threshold, % at 10 µM. Q12809. CHO-hERG, FluxOR thallium flux, dofetilide IC70 present;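 active = activation above the mean of controls blocked by dofetilide plus 5 SD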;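 also: thallium influx through hERG after potassium depolarization seen as dye fluorescence rise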
# KCNK9 inh – blocks the human KCNK9 two-pore domain potassium channel | B-score at 10 µM | Q9NPC2 | HEK293 KCNK9, FluxOR thallium flux fluorescence; stronger effect = lower value | 310,000 tested, 1.2% active;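 active = ratio B-score over 3 SD below the library mean, with starting fluorescence within 5 SD of its mean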;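 also: negative B-score means less thallium flux so channel inhibition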
# Target sequence (Q9NPC2 whole entry, looked up, the tested form may be a part): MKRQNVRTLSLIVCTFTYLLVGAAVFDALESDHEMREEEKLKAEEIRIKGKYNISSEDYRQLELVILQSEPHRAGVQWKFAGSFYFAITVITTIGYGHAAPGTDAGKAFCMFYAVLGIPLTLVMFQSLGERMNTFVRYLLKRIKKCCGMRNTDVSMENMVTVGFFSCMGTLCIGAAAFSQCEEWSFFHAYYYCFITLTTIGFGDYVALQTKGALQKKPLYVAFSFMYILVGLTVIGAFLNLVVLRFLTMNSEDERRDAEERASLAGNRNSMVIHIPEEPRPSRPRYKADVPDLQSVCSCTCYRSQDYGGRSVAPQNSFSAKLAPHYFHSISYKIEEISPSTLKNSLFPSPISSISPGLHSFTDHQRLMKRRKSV
# KCNK3 inh – human KCNK3 channel inhibition, primary screen; AID 602410; 340,000 tested, 0.84% active; CHO-KCNK3 thallium flux, FluxOR fluorescence; stronger effect = lower value; B-score at 10 µM; O14649;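 active = B-score under library mean minus 4 SD, starting fluorescence ratio at most library mean plus 5 SD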;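 also: more negative B-score means stronger inhibition of thallium flux through KCNK3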
# Target sequence (O14649 whole entry, looked up): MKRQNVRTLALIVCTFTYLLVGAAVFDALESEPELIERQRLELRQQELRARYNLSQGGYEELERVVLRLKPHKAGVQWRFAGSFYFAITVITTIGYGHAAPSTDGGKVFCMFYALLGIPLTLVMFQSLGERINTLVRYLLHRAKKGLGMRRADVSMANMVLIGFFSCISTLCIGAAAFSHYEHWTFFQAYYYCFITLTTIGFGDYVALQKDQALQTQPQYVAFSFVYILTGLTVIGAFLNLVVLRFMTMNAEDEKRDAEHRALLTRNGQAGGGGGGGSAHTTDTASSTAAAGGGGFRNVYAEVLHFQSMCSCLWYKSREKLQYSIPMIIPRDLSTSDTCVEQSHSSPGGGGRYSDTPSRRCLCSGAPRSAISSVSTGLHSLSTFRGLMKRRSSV
# KCNQ1 pot – human KCNQ1 channel potentiation or activation; 310,000 tested, 0.35% active; B-score at 10 µM; P51787; CHO-K1 KCNQ1, thallium flux FluxOR fluorescence; stronger effect = higher value;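 active = fluorescence ratio B-score, a plate-corrected score, at least three library SD, with initial intensity B-score within 5 SD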
#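 Assay system: stable KCNQ1 CHO-K1 line; medium: assay buffer, equal DMSO in all wells; timing: 90 min dye loading and 20 min compound exposure, both at room temperature; technique: kinetic FluxOR thallium fluorescence, 10-s 1-Hz baseline, 110-s post-stimulus read; read-out basis: B score of baseline-normalized fluorescence ratio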
# Kir21 block – blocks the mouse Kir2.1 inward-rectifier potassium channel. HEK293-Kir2.1, FluxOR thallium flux fluorescence; stronger effect = lower value. B-score at 10 µM. 310,000 tested, 0.85% active;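 active = fluorescence ratio B-score at or below minus 3 SD of library scores, with starting-brightness B-score within 2 SD, cut at about -4.2 in these data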;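 also: channel flux triggered by added potassium and thallium sulfate stimulus; B-score of peak minus minimum fluorescence over baseline after thallium stimulus; more negative B-score means stronger Kir2.1 block with less thallium influx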
# KCNQ1 inh valid – reconfirmed blocker of the human KCNQ1 potassium channel; 1,600 tested, 93% active; inhibition, % at 10 µM; KCNQ1 cell line, FluxOR thallium flux fluorescence; shares compounds with KCNQ1 inh;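 active = primary screen active, with duplicate mean exceeding buffer control mean plus 3 SD of buffer wells, cut at about 28% in these data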;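 also: 0% = buffer control ratio and 100% = XE991 inhibitor control ratio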
# CHO Tl flux – counter-screen for KCNQ1 inhibitors: effect in parental CHO cells. parental CHO-K1, FluxOR thallium flux fluorescence ratio; stronger effect = lower value; zero means no signal rise above baseline. fluorescence ratio (Tl flux) at 10 µM. shares compounds with KCNQ1 inh. 1,600 tested, 21% active. AID 588366;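 active = mean of duplicate thallium-flux fluorescence ratios in parental host cells more than 5 SD below the buffer control mean, cut at about 0.38 in these data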;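 also: ratio is peak minus minimum fluorescence divided by baseline fluorescence; actives read low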
# KCNQ1 APC inh – human KCNQ1 inhibition validated by electrophysiology | AID 624120 | KCNQ1-CHO cells, automated patch clamp current | calls only at 10 µM | 490 tested, 20% active | shares compounds with KCNQ1 inh;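 active = KCNQ1 current drop exceeding 3 SD of negative control wells, seen in both duplicate runs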;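 also: steady state current during a 2 s step from -80 to +40 mV; negative values mean current inhibition and positive values mean potentiation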
# KCNQ2 spec – KCNQ1 inhibitor that also blocks rat KCNQ2 channel; inhibition, % at 10 µM; 1,600 tested, 71% active; KCNQ2 cells, FluxOR thallium flux fluorescence; shares compounds with KCNQ1 inh;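 active = mean percent inhibition of the KCNQ2 thallium signal more than 5 SD above the buffer-only control wells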;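 also: KCNQ2 expressed in CHO cells; 0% = buffer control wells and 100% = XE-991 inhibitor control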
# KCNQ1 KCNE1 spec – human KCNQ1/KCNE1 inhibition in KCNQ1 specificity screen | 1,600 tested, 77% active | inhibition, % at 10 µM | AID 652147 | KCNQ1/KCNE1 cells, FluxOR thallium flux fluorescence | shares compounds with KCNQ1 inh;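 active = mean percent inhibition of duplicate wells above the buffer-only control mean plus 3 SD of those controls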;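 also: 0% = buffer only wells and 100% = XE-991 inhibitor control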
# KCNK9 inh conf – human KCNK9 inhibitor confirmation | 4,900 tested, 43% active | shares compounds with KCNK9 inh | HEK293 KCNK9 cells, FluxOR thallium flux fluorescence | inhibition, % at 10 µM;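 active = thallium signal inhibited by more than 5 SD of the compound-free buffer control wells, on both duplicate plates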;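 also: 0% = assay buffer control wells without compound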
# Kir21 sel – mouse Kir2.1 off-target activity of KCNK9 modulators. shares compounds with KCNK9 inh. Kir2.1 cells, FluxOR thallium flux fluorescence. inhibition, % at 10 µM. 4,900 tested, 4% active. AID 492993;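 active = thallium signal drop more than 5 SD beyond the mean of the no-compound control wells, seen in both duplicate plates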;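 also: signal is fluorescence rise after thallium addition divided by baseline fluorescence; plate controls were assay buffer only for no effect and full block by chlorpromazine control for full effect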
# HEK293 Tl ctr – second counter-screen for KCNK9 modulators: effect in non-induced cells; shares compounds with KCNK9 inh; non-induced KCNK9-HEK293, FluxOR thallium flux; inhibition, % at 10 µM; 4,900 tested, 40% active;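 active = thallium signal drop beyond 5 SD of the untreated control mean, on both duplicate plates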;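 also: plate controls were buffer only IC0 wells for no effect and SID17386958 at its maximal inhibitory level for full effect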
# Starred values were filed as active, the others as inactive; i = inactive; x = no result given; + = active, no number.
SMILES,KCNQ1 inh,hERG rescue,KCNK9 inh,KCNK3 inh,KCNQ1 pot,Kir21 block,KCNQ1 inh valid,CHO Tl flux,KCNQ2 spec,KCNQ1 KCNE1 spec,KCNK9 inh conf,Kir21 sel,HEK293 Tl ctr,others
Clc1ccc2c(N3CCOCC3)ccnc2c1,i,-4,i,i,i,-0.99,x,x,x,x,x,x,x,
CC(=O)c1sc2nc(-c3cccs3)ccc2c1N,i,-15,i,i,i,-1,x,x,x,x,x,x,x,
Cc1cc(C)nc(NC(=NCCc2c[nH]c3ccccc23)NC(=O)Nc2ccccc2)n1,7*,0,i,i,i,0.03,134*,0.38*,87%*,199%*,i,i,i,
CCNC(=S)N/N=C(\C)c1cccc(C(F)(F)F)c1,i,-13,i,i,i,0.17,x,x,x,x,x,x,x,
CC(C)CC(=O)Nc1cccc(-c2csc(-c3ccccc3)n2)c1,18*,-12,-14*,i,i,-0.47,148*,0.35*,i,+,67%*,i,32%*,
COc1ccccc1CCNC(=O)c1cc(COc2cccc(C(F)(F)F)c2)on1,7*,-2,i,i,i,-0.01,100*,0.45,88%*,98%*,i,i,i,KCNQ1 APC inh=i
CN(CC(=O)NC(=O)NCc1ccccc1)Cc1ccc(Cl)c(Cl)c1,i,-9,i,i,i,-0.02,x,x,x,x,i,i,i,
Cc1cc(C)n(-c2nc3ccccc3nc2N2CCN(C(=O)c3ccccc3)CC2)n1,i,-8,i,i,i,-1.5,x,x,x,x,i,i,i,
CC(C)Cn1c2c(c(O)c(C(=O)Nc3nccs3)c1=O)CCCC2,7*,-6,-8.3*,i,i,-0.44,100*,0.45,112%*,166%*,44%*,i,27%*,KCNQ1 APC inh=i
Cc1nc2sc(C(c3ccco3)N3CCN(C(c4ccccc4)c4ccccc4)CC3)c(O)n2n1 (stereo unspecified),i,-16,i,i,i,0.06,x,x,x,x,x,x,x,
C=CCNC(=O)c1ccc2c(c1)N(CC)C(=O)c1ccccc1S2,i,-3,i,i,i,-0.06,x,x,x,x,x,x,x,
O=C(CC1SC(=Nc2ccccc2)N(CCCO)C1=O)Nc1ccc(Cl)cc1 (stereo unspecified),9*,-26,i,i,i,0.48,72*,0.51,78%*,110%*,i,i,i,
COc1ccc(/C=C/c2nc(-c3ccccc3O)n[nH]2)cc1OC,i,2,i,i,i,-1.6,x,x,x,x,i,i,i,
Cc1ccc2cc(CN(CCc3ccccc3)C(=S)NCCCN(C)C)c(=O)[nH]c2c1,i,-11,i,i,i,-1,x,x,x,x,x,x,x,
N#Cc1c(N2CCN(C(=O)c3ccccc3Cl)CC2)nc(-c2ccccc2)c2c1CCCC2,8*,-11,i,i,i,2.1,92*,0.34*,102%*,117%*,i,i,i,
CC(C)c1cc(C(=O)N2CCCC(C(=O)c3ccc4ccccc4c3)C2)on1 (stereo unspecified),6*,-18,i,i,i,-0.15,0,0.5,91%*,35%*,i,i,i,
O=C(CCCC(=O)N(CC(=O)NC1CCCC1)Cc1ccc(F)cc1)Nc1ccccn1,i,-5,i,i,i,1.6,x,x,x,x,x,x,x,
Cc1cc(C)c(C)c(S(=O)(=O)NC2CCCCC2)c1C,i,-9,i,i,i,0.16,x,x,x,x,x,x,x,
Cc1ccccc1Nc1nc(NCc2ccco2)c2ccccc2n1,14*,-25,-12*,-14*,i,-13*,162*,0.37*,115%*,+,54%*,85%*,40%*,
COc1ccc(C2CC(=O)N3CN(c4ccc(C)c(Cl)c4)CSC3=C2C#N)cc1 (stereo unspecified),i,-9,i,i,i,0.13,x,x,x,x,i,i,i,
O=C(Nc1ccc(NC(=O)c2cccs2)cc1)c1cccs1,i,-5,i,i,i,1.1,x,x,x,x,x,x,x,
Cc1cc(C(=O)N/N=C/c2c(C)[nH]n(-c3ccccc3)c2=O)n[nH]1,i,-8,i,i,i,1.1,x,x,x,x,x,x,x,
c1ccc(CC2CCN(C3=Nc4cccc5cccc3c45)CC2)cc1,13*,-35,-9*,i,i,-1.4,150*,0.34*,121%*,135%*,36%*,35%*,38%*,
O=S(=O)(c1ccc(-c2nc3ccccc3s2)cc1)N1CCCC1,i,0,i,i,i,-0.98,x,x,x,x,x,x,x,
O=C(CN1CCN(c2ccccc2)CC1)Nc1ccc(-n2cnnn2)cc1,i,-5,i,i,i,1.1,x,x,x,x,x,x,x,
Cc1ccc(SCCNC(=S)Nc2ccc(C)c(C)c2)cc1,8*,-17,i,i,i,-0.5,100*,0.45,i,98%*,i,i,i,KCNQ1 APC inh=i
COc1ccccc1CCCNC(=O)C1CCC(=O)N(Cc2ccccc2F)C1 (stereo unspecified),i,-7,i,i,i,0.81,x,x,x,x,x,x,x,
O=C(Nc1cccc(Cl)c1)Nc1cc(S(=O)(=O)N2CCCCC2)ccc1Cl,8*,-31,i,i,i,1.9,104*,0.47,67%*,105%*,i,i,i,
COc1cc2ccc(=O)oc2c(CC=C(C)C)c1OC,i,-10,i,i,i,0.57,x,x,x,x,x,x,x,
Cc1ccccc1CN1CCN(S(=O)(=O)c2ccc(Cl)s2)CC1,6*,-14,i,i,i,0.03,90*,0.37*,122%*,118%*,i,i,29%*,

# High-throughput results from PubChem BioAssay.
